From ChEMBL document CHEMBL1165989, “Characterization of pseudacyclins A-E, a suite of cyclic peptides produced by Pseudallescheria boydii” (J Nat Prod, 2010)
pIC50: −log10 of the molar value. Active and inactive are the calls of the source. The calls are words filed in the database; no cut-off is given here.

What was measured:
Staphylococcus aureus = test: Antimicrobial activity against Staphylococcus aureus; assay type: functional, organism-based
[1] = Cytotoxicity against resting human lymphocytes by MTT assay; assay type: cell-based; conditions: Lymphocyte
Candida parapsilosis = test: Antimicrobial activity against Candida parapsilosis; assay type: functional, organism-based
Candida albicans = test: Antimicrobial activity against Candida albicans; assay type: functional, organism-based
Escherichia coli = test: Antimicrobial activity against Escherichia coli; assay type: functional, organism-based
Enterococcus faecalis = test: Antimicrobial activity against Enterococcus faecalis; assay type: functional, organism-based
Pichia kudriavzevii = test: Antimicrobial activity against Candida krusei; assay type: functional, organism-based
[2] = Inhibition of NO synthase activity in mouse B10R cells assessed as LPS-induced NO production after 24 hrs; assay type: cell-based
Summary of the method: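 B10R macrophages stimulated with […] (0.5 µg/mL). NO-synthase activity was read as NO2- production over 24 h, and an IC50 was derived.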

Candida tropicalis = test: Antimicrobial activity against Candida tropicalis; assay type: functional, organism-based
Streptococcus pyogenes = test: Antimicrobial activity against Streptococcus hemolyticus; assay type: functional, organism-based
[3] = Cytotoxicity against mitogen-activated human lymphocytes by MTT assay; assay type: cell-based; conditions: Lymphocyte

pIC50 [2]: 4.38
Compound: CC[C@H](C)[C@H](NC(C)=O)C(=O)N[C@H]1CCCNC(=O)[C@H]([C@@H](C)CC)NC(=O)[C@H]([C@@H](C)CC)NC(=O)[C@@H]2CCCN2C(=O)[C@@H](Cc2ccccc2)NC1=O [PSEUDACYCLIN A]
inhibition (Staphylococcus aureus): inactive | pIC50 [1]: 4.49 | inhibition (Candida parapsilosis): inactive | inhibition (Candida albicans): inactive | inhibition (Escherichia coli): inactive | inhibition (Enterococcus faecalis): inactive | inhibition (Pichia kudriavzevii): inactive | inhibition (Candida tropicalis): inactive | inhibition (Streptococcus pyogenes): inactive | pIC50 [3]: 4.89
